Data: ChEMBL document CHEMBL1126110, “Antirhinoviral activity of heterocyclic analogs of Win 54954” (1992)
Values after ≈ are worked out from the molar mass of the structure shown. Active and inactive are the calls of the source. The rule behind the calls is not given here.

Legend:
rhinovirus B14 [1] = test: Minimum inhibitory concentration in vitro against HRV-14 in a plaque reduction assay; format: functional, human rhinovirus type 14; settings: Rhinovirus B
Procedure, shortened: (§1)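 Plaque reduction assay in HeLa-Ohio cells. MIC is the concentration (μM) that cut plaque number by 50%.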

rhinovirus B14 [2] = test: Minimum inhibitory concentration in vitro against HRV-14 in a plaque reduction assay; NA=Not active; format: functional, organism-based; settings: human rhinovirus type 14; procedure, shortened: as §1
Human rhinovirus sp. [3] = test: (§2) In vitro inhibition of 80% of the serotypes; format: functional
Procedure, shortened: (§3)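 Fifteen rhinovirus serotypes (HRV-14 plus 14 more) were each run in a plaque reduction assay in HeLa-Ohio cells. The MIC for each serotype was the μM concentration giving 50% plaque reduction. MIC80 is the concentration that inhibited 80% of the serotypes tested.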

Human rhinovirus 1A = test: Minimum inhibitory concentration against human rhinovirus serotype 1A; format: functional; procedure, shortened: as §1
rhinovirus A1B = test: Minimum inhibitory concentration against human rhinovirus serotype 1B; format: functional; settings: Rhinovirus A; procedure, shortened: as §1
rhinovirus A2 [4] = test: (§4) Minimum inhibitory concentration against human rhinovirus serotype 2; format: functional; settings: Rhinovirus A; procedure, shortened: as §1
rhinovirus A21 = test: Minimum inhibitory concentration against human rhinovirus serotype 21; format: functional; settings: Rhinovirus A; procedure, shortened: as §1
rhinovirus A22 = test: Minimum inhibitory concentration against human rhinovirus serotype 22; format: functional; settings: Rhinovirus A; procedure, shortened: as §1
rhinovirus A25 = test: Minimum inhibitory concentration against human rhinovirus serotype 25; format: functional; settings: Rhinovirus A; procedure, shortened: as §1
rhinovirus A30 = test: Minimum inhibitory concentration against human rhinovirus serotype 30; format: functional; settings: Rhinovirus A; procedure, shortened: as §1
rhinovirus A41 = test: Minimum inhibitory concentration against human rhinovirus serotype 41; format: functional; settings: Rhinovirus A; procedure, shortened: as §1
rhinovirus B6 = test: Minimum inhibitory concentration against human rhinovirus serotype 6; format: functional; settings: Rhinovirus B; procedure, shortened: as §1
rhinovirus A67 = test: Minimum inhibitory concentration against human rhinovirus serotype 67; format: functional; settings: Rhinovirus A; procedure, shortened: as §1
rhinovirus B86 = test: Minimum inhibitory concentration against human rhinovirus serotype 86; format: functional; settings: Rhinovirus B; procedure, shortened: as §1
rhinovirus A89 = test: Minimum inhibitory concentration against human rhinovirus serotype 89; format: functional; settings: Rhinovirus A; procedure, shortened: as §1
rhinovirus B14 [5] = test: Minimum inhibitory concentration against human rhinovirus serotype 14; format: functional; settings: Rhinovirus B; procedure, shortened: as §1
rhinovirus A15 = test: Minimum inhibitory concentration against human rhinovirus serotype 15; format: functional; settings: Rhinovirus A; procedure, shortened: as §1
rhinovirus A50 = test: Minimum inhibitory concentration against human rhinovirus serotype 50; format: functional; settings: Rhinovirus A; procedure, shortened: as §1
rhinovirus A2 [6] = test: as §4; format: functional; settings: Rhinovirus A; procedure, shortened: as §1; remark: listed apart in the source
Human rhinovirus sp. [7] = test: as §2; format: functional; procedure, shortened: as §3; remark: listed apart in the source

Compound: Cc1cc(CCCCCOc2c(Cl)cc(-c3ccncc3)cc2Cl)on1
- MIC (rhinovirus B14 [1]): 0.97 µM (≈ 0.38 µg/mL)

Compound: Cc1cc(CCCCCOc2c(Cl)cc(-c3ccoc3)cc2Cl)on1
- MIC (rhinovirus B14 [2]): inactive
- MIC80 (Human rhinovirus sp. [3]): 2.9 µM (≈ 1.1 µg/mL)

Compound: Cc1cc(CCCCCOc2c(Cl)cc(C3=NCCO3)cc2Cl)on1 [WIN-54954]
- MIC (rhinovirus B14 [1]): 1.2 µM (≈ 0.46 µg/mL)
- MIC (Human rhinovirus 1A): 2.51 µM (≈ 0.962 µg/mL)
- MIC (rhinovirus A1B): 0.17 µM (≈ 0.0652 µg/mL)
- MIC (rhinovirus A2 [4]): 0.023 µM (≈ 0.00882 µg/mL)
- MIC (rhinovirus A21): 0.02 µM (≈ 0.00767 µg/mL)
- MIC (rhinovirus A22): 0.02 µM (≈ 0.00767 µg/mL)
- MIC (rhinovirus A25): 0.29 µM (≈ 0.111 µg/mL)
- MIC (rhinovirus A30): 0.09 µM (≈ 0.0345 µg/mL)
- MIC (rhinovirus A41): 0.89 µM (≈ 0.341 µg/mL)
- MIC (rhinovirus B6): 0.23 µM (≈ 0.0882 µg/mL)
- MIC (rhinovirus A67): 0.18 µM (≈ 0.069 µg/mL)
- MIC (rhinovirus B86): 0.21 µM (≈ 0.0805 µg/mL)
- MIC (rhinovirus A89): 0.02 µM (≈ 0.00767 µg/mL)
- MIC80 (Human rhinovirus sp. [3]): 0.33 µM (≈ 0.126 µg/mL)
- MIC (rhinovirus B14 [5]): 1.2 µM (≈ 0.46 µg/mL)
- MIC (rhinovirus A15): 0.41 µM (≈ 0.157 µg/mL)
- MIC (rhinovirus A50): 0.06 µM (≈ 0.023 µg/mL)

Compound: Cc1cc(CCCCCOc2c(Cl)cc(-c3ccc(Cl)s3)cc2Cl)on1
- MIC (rhinovirus B14 [1]): 5.3 µM (≈ 2.28 µg/mL)
- MIC80 (Human rhinovirus sp. [3]): 3.13 µM (≈ 1.35 µg/mL)

Compound: Cc1cc(CCCCCOc2c(Cl)cc(-c3nc(C)c(C)s3)cc2Cl)on1
- MIC (rhinovirus B14 [1]): 2.59 µM (≈ 1.1 µg/mL)
- MIC80 (Human rhinovirus sp. [3]): 2.14 µM (≈ 0.91 µg/mL)

Compound: Cc1cc(CCCCCOc2c(Cl)cc(-c3ccccn3)cc2Cl)on1
- MIC (rhinovirus B14 [1]): 6.64 µM (≈ 2.6 µg/mL)
- MIC80 (Human rhinovirus sp. [3]): 1.38 µM (≈ 0.54 µg/mL)

Compound: Cc1cc(CCCCCOc2c(Cl)cc(-c3cnco3)cc2Cl)on1
- MIC (rhinovirus B14 [1]): 12.8 µM (≈ 4.86 µg/mL)
- MIC80 (Human rhinovirus sp. [3]): 2.24 µM (≈ 0.854 µg/mL)

Compound: Cc1cc(CCCCCOc2c(Cl)cc(-c3nnn(C)n3)cc2Cl)on1
- MIC (rhinovirus B14 [1]): 0.38 µM (≈ 0.151 µg/mL)
- MIC (Human rhinovirus 1A): 0.38 µM (≈ 0.151 µg/mL)
- MIC (rhinovirus A1B): 0.05 µM (≈ 0.0198 µg/mL)
- MIC (rhinovirus A2 [4]): 0.025 µM (≈ 0.00991 µg/mL)
- MIC (rhinovirus A21): 0.02 µM (≈ 0.00793 µg/mL)
- MIC (rhinovirus A22): 0.008 µM (≈ 0.00317 µg/mL)
- MIC (rhinovirus A25): 0.08 µM (≈ 0.0317 µg/mL)
- MIC (rhinovirus A30): 0.23 µM (≈ 0.0911 µg/mL)
- MIC (rhinovirus A41): 0.63 µM (≈ 0.25 µg/mL)
- MIC (rhinovirus B6): 0.23 µM (≈ 0.0911 µg/mL)
- MIC (rhinovirus A67): 0.18 µM (≈ 0.0713 µg/mL)
- MIC (rhinovirus B86): 0.24 µM (≈ 0.0951 µg/mL)
- MIC (rhinovirus A89): 0.01 µM (≈ 0.00396 µg/mL)
- MIC (rhinovirus A2 [6]): 0.025 µM (≈ 0.00991 µg/mL)
- MIC80 (Human rhinovirus sp. [3]): 0.25 µM (≈ 0.0991 µg/mL)
- MIC (rhinovirus B14 [5]): 0.38 µM (≈ 0.151 µg/mL)
- MIC (rhinovirus A15): 0.25 µM (≈ 0.0991 µg/mL)
- MIC (rhinovirus A50): 0.06 µM (≈ 0.0238 µg/mL)

Compound: Cc1cc(CCCCCOc2c(Cl)cc(-c3ccsc3)cc2Cl)on1
- MIC (rhinovirus B14 [2]): inactive
- MIC80 (Human rhinovirus sp. [3]): 2.88 µM (≈ 1.14 µg/mL)

Compound: Cc1cc(CCCCCOc2c(Cl)cc(-c3cccnc3)cc2Cl)on1
- MIC (rhinovirus B14 [1]): 6.6 µM (≈ 2.58 µg/mL)

Compound: Cc1cc(CCCCCOc2c(Cl)cc(-c3ccc(C)o3)cc2Cl)on1
- MIC (rhinovirus B14 [1]): 2.64 µM (≈ 1.04 µg/mL)
- MIC80 (Human rhinovirus sp. [3]): 1.27 µM (≈ 0.501 µg/mL)

Compound: Cc1cc(CCCCCOc2c(Cl)cc(-c3ncco3)cc2Cl)on1
- MIC (rhinovirus B14 [1]): 1.83 µM (≈ 0.698 µg/mL)
- MIC80 (Human rhinovirus sp. [3]): 1.71 µM (≈ 0.652 µg/mL)

Compound: Cc1cc(CCCCCOc2c(Cl)cc(-c3ccco3)cc2Cl)on1
- MIC (rhinovirus B14 [1]): 0.71 µM (≈ 0.27 µg/mL)
- MIC80 (Human rhinovirus sp. [3]): 1.05 µM (≈ 0.399 µg/mL)

Compound: Cc1cc(CCCCCOc2c(Cl)cc(-c3cccn3C)cc2Cl)on1
- MIC (rhinovirus B14 [2]): inactive

Compound: Cc1cc(CCCCCOc2c(Cl)cc(-c3cccs3)cc2Cl)on1
- MIC (rhinovirus B14 [1]): 7.32 µM (≈ 2.9 µg/mL)
- MIC80 (Human rhinovirus sp. [3]): 1.11 µM (≈ 0.44 µg/mL)

Compound: Cc1cc(CCCCCOc2c(Cl)cc(-c3nnnn3C)cc2Cl)on1
- MIC (rhinovirus B14 [1]): 2.04 µM (≈ 0.808 µg/mL)
- MIC80 (Human rhinovirus sp. [3]): 7.02 µM (≈ 2.78 µg/mL)
- MIC80 (Human rhinovirus sp. [7]): 7.02 µM (≈ 2.78 µg/mL)

Compound: Cc1cc(CCCCCOc2c(Cl)cc(-c3ccc(C)s3)cc2Cl)on1
- MIC (rhinovirus B14 [1]): 5.2 µM (≈ 2.13 µg/mL)
- MIC80 (Human rhinovirus sp. [3]): 1.71 µM (≈ 0.702 µg/mL)

Compound: Cc1cc(CCCCCOc2c(Cl)cc(C3=NCCC3)cc2Cl)on1
- MIC (rhinovirus B14 [2]): inactive

Compound: Cc1cc(CCCCCOc2c(Cl)cc(-c3cccc(C)n3)cc2Cl)on1
- MIC (rhinovirus B14 [1]): 5.88 µM (≈ 2.38 µg/mL)
- MIC80 (Human rhinovirus sp. [3]): 1.93 µM (≈ 0.782 µg/mL)

Compound: Cc1cc(CCCCCOc2c(Cl)cc(-c3nc(C)c(C)o3)cc2Cl)on1
- MIC (rhinovirus B14 [1]): 2.79 µM (≈ 1.14 µg/mL)
- MIC80 (Human rhinovirus sp. [3]): 1.3 µM (≈ 0.532 µg/mL)
